Source: PMC2695835 (Bioorganic & medicinal chemistry, 2009)
Values joined by “and” are separate entries in the source; they are usually repeats but may differ in a detail not shown here. Identical values can stand only once. Like-named read-outs stand apart in the source and are kept apart here. Marks after values point to notes of the source that are not given here. Values belong to the compound of their own block, whether it stands above or below them.

Legend:
GIVA cPLA2 [1] = target: T1, GIVA cPLA2 (Homo sapiens, UniProt P47712); assay: In vitro GIVA cPLA2 inhibition, mixed micellar modified Dole assay; assay type: biochemical; conditions: mole fraction of inhibitor in total substrate interface required to inhibit the enzyme by 50%; mixed micelles
T1 sequence (P47712 1-749): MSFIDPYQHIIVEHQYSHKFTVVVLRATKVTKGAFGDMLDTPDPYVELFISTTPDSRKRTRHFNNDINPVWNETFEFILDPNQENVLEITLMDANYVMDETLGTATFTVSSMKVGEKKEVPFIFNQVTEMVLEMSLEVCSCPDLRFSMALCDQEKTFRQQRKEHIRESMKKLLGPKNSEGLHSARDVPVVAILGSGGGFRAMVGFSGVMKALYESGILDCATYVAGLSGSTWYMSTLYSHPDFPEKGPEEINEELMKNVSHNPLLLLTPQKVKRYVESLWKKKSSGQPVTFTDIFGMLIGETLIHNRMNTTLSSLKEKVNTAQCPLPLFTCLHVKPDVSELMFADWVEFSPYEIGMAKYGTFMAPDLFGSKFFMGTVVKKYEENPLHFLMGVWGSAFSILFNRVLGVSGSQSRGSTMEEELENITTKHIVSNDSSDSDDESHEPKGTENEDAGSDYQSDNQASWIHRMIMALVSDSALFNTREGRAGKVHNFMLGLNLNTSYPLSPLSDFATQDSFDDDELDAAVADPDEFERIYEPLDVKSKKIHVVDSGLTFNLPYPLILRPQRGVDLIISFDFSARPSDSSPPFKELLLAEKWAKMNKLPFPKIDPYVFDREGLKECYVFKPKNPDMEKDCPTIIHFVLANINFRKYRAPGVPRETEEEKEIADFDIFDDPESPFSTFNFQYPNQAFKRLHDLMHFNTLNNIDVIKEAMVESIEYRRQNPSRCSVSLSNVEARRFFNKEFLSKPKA

RAW 264.7 macrophages = assay type: cell-based; conditions: Mus musculus; for inhibition at 25 µM: RAW264.7, read-out: AA Release Inhibition (%); for IC50: RAW264.7, read-out: IC50 for the inhibition of arachidonic acid release, RAW 264.7 cells stimulated with Kdo2-Lipid A, concentration for half maximal inhibition of the maximum inhibition observed
How it was run: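 Mouse RAW 264.7 macrophages were grown in DMEM with 10% FBS, 2 mM glutamine, penicillin/streptomycin and non-essential amino acids at 37 °C in 5% CO2. Cells were seeded at 2 × 10^6 per well and left to adhere overnight. Test compound (25 μM) was added 30 min before Kdo2-Lipid A, and supernatants were collected 1 h later. AA was extracted, quantified by HPLC-MS and normalized to cell number by DNA quantitation.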

GIVA cPLA2 [2] = target: T1, GIVA cPLA2; conditions: reference 2-oxoamide inhibitors; ref [15]; cited from earlier work
GVIA iPLA2 = target: T2, GVIA iPLA2 (Homo sapiens, UniProt O60733); conditions: reference 2-oxoamide inhibitors; ref [15]; cited from earlier work
T2 sequence (O60733 1-806): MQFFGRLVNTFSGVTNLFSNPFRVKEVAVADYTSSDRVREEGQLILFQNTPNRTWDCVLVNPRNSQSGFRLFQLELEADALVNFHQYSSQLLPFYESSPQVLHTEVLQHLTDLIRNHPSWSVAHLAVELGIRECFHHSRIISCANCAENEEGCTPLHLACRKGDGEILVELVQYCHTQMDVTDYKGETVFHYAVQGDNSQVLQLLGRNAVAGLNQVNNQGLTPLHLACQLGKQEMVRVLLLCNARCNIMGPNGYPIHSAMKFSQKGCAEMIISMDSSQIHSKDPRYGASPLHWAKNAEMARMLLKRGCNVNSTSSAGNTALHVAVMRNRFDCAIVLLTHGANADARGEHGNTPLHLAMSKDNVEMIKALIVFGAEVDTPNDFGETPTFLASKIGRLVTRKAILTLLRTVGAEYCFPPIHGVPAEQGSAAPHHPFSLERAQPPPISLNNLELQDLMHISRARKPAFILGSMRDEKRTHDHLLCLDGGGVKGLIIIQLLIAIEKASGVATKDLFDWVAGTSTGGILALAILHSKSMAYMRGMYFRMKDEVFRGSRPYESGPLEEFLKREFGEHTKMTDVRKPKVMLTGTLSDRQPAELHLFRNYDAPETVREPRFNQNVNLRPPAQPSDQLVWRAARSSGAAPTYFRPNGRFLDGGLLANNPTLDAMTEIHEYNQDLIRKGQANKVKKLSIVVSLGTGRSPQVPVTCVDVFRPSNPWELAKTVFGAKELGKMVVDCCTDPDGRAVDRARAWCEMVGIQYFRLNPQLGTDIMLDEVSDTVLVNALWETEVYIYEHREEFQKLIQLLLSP

SMILES: CCCCCCCCCCCCCCC(=O)C(=O)N[C@H](C(=O)NCC(=O)OC(C)(C)C)C(C)C [Compound 8b, (S)-tert-Butyl 2-(3-methyl-2-(2-oxohexadecanamido)butanamido)acetate]
GIVA cPLA2 XI(50) (GIVA cPLA2 [1]): 0.028 ± 0.015 mole fraction

SMILES: CCCCCCCCCCCCCCC(=O)C(=O)N[C@H](/C=C/C(=O)OCC)CCCC [Compound 33]
inhibition at 25 µM (RAW 264.7 macrophages): 16 ± 6%

IC50 (RAW 264.7 macrophages): ~25 µM
SMILES: CCCCCCCCCCCCCCC(=O)C(=O)NCCCC(=O)O [Compound 19]
inhibition at 25 µM (RAW 264.7 macrophages): 52 ± 5%

IC50 (RAW 264.7 macrophages): 7 µM
SMILES: CCCCCCCCCCCCCCC(=O)C(=O)N[C@@H](CCCC)CCCC(=O)O [Compound 35]
inhibition at 25 µM (RAW 264.7 macrophages): 59 ± 4%

SMILES: CCCCCCCCCCCCCCC(=O)C(=O)NCCCC(=O)CO [AX006]
GIVA cPLA2 XI(50) (GIVA cPLA2 [2]): 0.024 mole fraction and 0.024 ± 0.015 ^b mole fraction

SMILES: CCCCCCCCCCCCCCC(=O)C(=O)N[C@H](/C=C/C=C/C(=O)O)CCCC [Compound 28]
inhibition at 25 µM (RAW 264.7 macrophages): 6 ± 10%

SMILES: CCCCCCCCCCCCCCC(=O)C(=O)NCCCC(=O)COCC [AX048]
GIVA cPLA2 XI(50) (GIVA cPLA2 [2]): 0.022 ± 0.009 ^b mole fraction | GVIA iPLA2 XI(50) (GVIA iPLA2): 0.027 ± 0.009 ^b mole fraction

IC50 (RAW 264.7 macrophages): 10 µM
SMILES: CCCCCCCCCCC(=O)C(=O)N[C@@H](CCCC)CCC(=O)O [Compound 20]
inhibition at 25 µM (RAW 264.7 macrophages): 56 ± 6%

GIVA cPLA2 XI(50) (GIVA cPLA2 [1]): 0.035 ± 0.014 mole fraction
SMILES: CCCCCCCCCCCCCCC(=O)C(=O)N[C@@H](CCCC)C(=O)NCC(=O)O [Compound 9a, (S)-2-(2-(2-Oxohexadecanamido)hexanamido)acetic acid]

SMILES: CCCCCCCCCCCCCCC(=O)C(=O)NCCCCC(=O)OC(C)(C)C [Compound 34]
inhibition at 25 µM (RAW 264.7 macrophages): 11 ± 6%

SMILES: CCCCCCCCCCCCCCC(=O)C(=O)N[C@H](CCC(=O)O)CC(C)C [Compound 25]
inhibition at 25 µM (RAW 264.7 macrophages): 62 ± 5%

GIVA cPLA2 XI(50) (GIVA cPLA2 [1]): 0.061 ± 0.017 mole fraction
SMILES: CCCCCCCCCCCCCCC(=O)C(=O)N[C@H](C(=O)NCC(=O)O)C(C)C [Compound 9b, (S)-2-(3-Methyl-2-(2-oxohexadecanamido)butanamido)acetic acid]

SMILES: CCCCCCCCCCCCCCC(=O)C(=O)N[C@@H](CCCC)C(=O)NCC(=O)OC [Compound 4a, (S)-Methyl 2-(2-(2-oxohexadecanamido)hexanamido)acetate]
GIVA cPLA2 XI(50) (GIVA cPLA2 [1]): 0.021 ± 0.009 mole fraction

IC50 (RAW 264.7 macrophages): ~25 µM
SMILES: CCCCCCCCCCCCCCC(=O)C(=O)N[C@H](/C=C/C(=O)O)CCCC [Compound 30]
inhibition at 25 µM (RAW 264.7 macrophages): 74 ± 8%

IC50 (RAW 264.7 macrophages): ~2 µM
SMILES: CCCCCCCCCCCCCCC(=O)C(=O)N[C@@H](CCCC)COCC(=O)O [Compound 18, (S)-2-(2-(2-oxohexadecanamido)hexyloxy)acetic acid]
GIVA cPLA2 XI(50) (GIVA cPLA2 [1]): 0.017 mole fraction and 0.017 ± 0.002 mole fraction

SMILES: CCCCCCCCCCCCCCC(=O)C(=O)NCC(=O)OC [Compound 37]
inhibition at 25 µM (RAW 264.7 macrophages): 30 ± 2%

SMILES: CCCCCCCCCCCCCCC(=O)C(=O)N[C@@H](CCCC)CCC(=O)O [Compound 26]
inhibition at 25 µM (RAW 264.7 macrophages): 79 ± 0.5%

SMILES: CCCCCCCCCCC(=O)C(=O)N[C@@H](CCCC)C(=O)O [Compound 21]
inhibition at 25 µM (RAW 264.7 macrophages): 27 ± 6%
